The target of test [1] is T1, DNA topoisomerase 1 (Homo sapiens) (UniProt P11387).
T1 sequence (whole entry): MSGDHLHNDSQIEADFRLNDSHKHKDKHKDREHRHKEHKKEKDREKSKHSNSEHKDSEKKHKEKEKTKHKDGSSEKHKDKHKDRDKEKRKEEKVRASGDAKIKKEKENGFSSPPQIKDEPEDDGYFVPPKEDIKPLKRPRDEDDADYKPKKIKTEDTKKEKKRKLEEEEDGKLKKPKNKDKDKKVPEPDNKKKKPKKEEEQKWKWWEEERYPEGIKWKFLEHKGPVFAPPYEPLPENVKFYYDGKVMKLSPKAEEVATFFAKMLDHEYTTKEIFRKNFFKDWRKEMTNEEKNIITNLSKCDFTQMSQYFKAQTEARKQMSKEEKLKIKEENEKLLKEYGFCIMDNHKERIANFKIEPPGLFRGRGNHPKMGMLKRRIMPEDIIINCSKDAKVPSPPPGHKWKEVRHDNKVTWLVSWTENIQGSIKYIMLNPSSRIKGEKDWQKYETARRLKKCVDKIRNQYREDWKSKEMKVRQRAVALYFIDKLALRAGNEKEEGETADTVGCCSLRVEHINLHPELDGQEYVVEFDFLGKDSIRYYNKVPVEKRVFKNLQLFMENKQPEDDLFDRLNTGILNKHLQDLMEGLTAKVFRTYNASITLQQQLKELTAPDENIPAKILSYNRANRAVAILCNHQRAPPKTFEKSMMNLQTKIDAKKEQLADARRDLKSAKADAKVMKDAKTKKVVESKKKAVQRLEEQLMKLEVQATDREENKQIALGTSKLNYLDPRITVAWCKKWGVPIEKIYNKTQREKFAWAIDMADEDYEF
The experiment in a line: Inhibition of recombinant human topoisomerase-1 expressed in baculovirus infected sf9 cells at 1 uM using supercoiled pBS SK(+) DNA as substrate after 15 mins by ethidium bromide staining based agarose gel electrophoresis method relative to control. A digest of the protocol:
(§1)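 Relaxation assay: 90 fmol supercoiled pBS (SK+) DNA with 30 fmol recombinant Top1 (Sf-9/baculovirus). Compound either preincubated with Top1 for 5 min before DNA addition, or added simultaneously with DNA; then 37 °C for 15 min. Vehicle 2% DMSO. Read on 1% agarose gel. EC50 from mean ± SD of three experiments.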

The target in test [2] is T1, DNA topoisomerase 1 (Homo sapiens). The experiment in a line: Inhibition of recombinant human EGFP-tagged topoisomerase-1- DNA cleavage complex formation at 20 uM after 10 mins by FRAP assay. A digest of the protocol: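 FRAP in living MCF7 cells transiently expressing EGFP-human Top1, 37 °C chamber. Treatment was CPT 5 μM or compound 20 μM for 10 min, or CPT for 10 min then compound for 10 min. A subnuclear spot was bleached for 30 ms at 488 nm; curves normalized to the prebleach signal.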

Test [3] shares this target. The experiment in a line: Inhibition of CPT-induced recombinant human topoisomerase1-[…] cleavage complex at 10 to 50 uM after 30 mins using topoisomerase1 expressed in baculovirus infected sf9 cells by […].
Test [4] shares this target. The experiment in a line: Inhibition of recombinant human topoisomerase-1 expressed in baculovirus infected sf9 cells at 1 uM using supercoiled pBS SK(+) DNA as substrate preincubated for 5 mins followed by substrate addition measured after 15 mins by ethidium bromide staining based agarose gel electrophoresis method relative to control. A digest of the protocol: as §1

Test [5] relates to MCF7. The experiment in a line: Induction of ROS accumulation in human MCF7 cells at 10 uM up to 24 hrs in presence of ROS inhibitor NAC by CM-H2DCFDA dye based spectrofluorometric method. It counts as functional, cell-based. Summed up: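 MCF7 cells treated with 10 μM for the indicated times, with 0.2% DMSO as vehicle control, or pretreated with NAC (10 mM) for 30 min. ROS read as DCF fluorescence from CM-H2DCFDA. Mean ± SD of three independent experiments.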

The target in test [6] is T1, DNA topoisomerase 1 (Homo sapiens). The experiment in a line: Inhibition of topoisomerase-1 in human MCF7 whole cell extracts at 0.25 to 5 uM using supercoiled pBS SK(+) DNA as substrate preincubated for 5 mins followed by substrate addition measured after 15 mins by ethidium bromide staining based agarose gel electrophoresis method. A digest of the protocol:
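Ex vivo relaxation assay with MCF7 whole-cell lysate as the Top1 source and supercoiled pBS (SK+) DNA. Compound either preincubated with lysate for 5 min before DNA, or added simultaneously; then 37 °C for 15 min. CPT control at 5 μM. Read on agarose gel; mean ± SD, n=3.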

Test [7] shares this target. The experiment in a line: Induction of proteasome-mediated topoisomerase-1 degradation in human MCF7 cells at 10 uM up to 12 hrs in presence of proteasome inhibitor MG132 by Western blot method. The format is cell-based. Summed up:
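Whole-cell extracts of MCF7 cells treated with 10 μM for the indicated times, or preincubated with MG132 (100 nM) for 4 h before 12 h compound exposure. Top1 detected by Western blot with mouse monoclonal anti-Top1 (C21).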
Background: A western blot detects proteins with antibodies after separation by electrophoresis.

Test [8] shares this target. The experiment in a line: Reversible inhibition of recombinant human topoisomerase-1 expressed in baculovirus infected sf9 cells at 1 uM using supercoiled pBS SK(+) DNA as substrate preincubated for 5 mins followed by substrate addition and subsequent 40 fold compound dilution measured after 15 mins by ethidium bromide staining based agarose gel electrophoresis method. Summed up: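 Recombinant Top1 (100 fmol) preincubated with 1 μM compound for 5 min at 37 °C in relaxation buffer. Mixture diluted 5-, 10-, 20- or 40-fold (final 0.2–0.025 μM), then 50 fmol pBS (SK+) DNA added and incubated 15 min at 37 °C. Three repeats performed.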

The test system of test [9] is MCF7. The experiment in a line: Induction of PARP cleavage in human MCF7 cells at 10 uM up to 12 hrs by Western blot method. It counts as functional, cell-based. Summed up:
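MCF7 cells treated with 10 μM for the indicated times. Full-length and cleaved PARP1 detected by Western blot of whole-cell extracts using rabbit polyclonal PARP1 antibody.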

In test [10] the test system is MCF7. The experiment in a line: Induction of DNA strand breaks in human MCF7 cells at 10 to 20 uM after 12 hrs by alkaline comet assay relative to control. The format is functional. A digest of the protocol: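 MCF7 cells exposed 12 h; some pretreated with NAC (10 mM) for 30 min first. Alkaline comet assay; mean comet tail scored over 20–25 cells (average ± SEM).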

The test system of test [11] is MCF7. The experiment in a line: Cytotoxicity against human MCF7 cells transfected with Top1 SiRNA assessed as reduction in cell viability by MTT assay. It counts as functional, cell-based. Summed up: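 MCF7 cells transfected with Top1 or control siRNA for 72 h; knockdown confirmed by Western blot with actin as loading control. Percent survival then plotted against compound concentration.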
(Formazan colour is commonly taken as a measure of viable cells.)

The target in test [12] is T1, DNA topoisomerase 1 (Homo sapiens). The experiment in a line: Inhibition of recombinant human topoisomerase1-[32P]-labeled 25-mer duplex oligonucleotide cleavage complex formation at 10 to 50 uM after 30 mins using topoisomerase1 expressed in baculovirus infected sf9 cells by […].
The test system of a further test is Bacteria. The experiment in a line: Induction of relaxed pBluescript SK(+) DNA intercalation (unknown origin) assessed as negative supercoiling at 50 to 300 uM after 15 mins by agarose gel electrophoresis method. A digest of the protocol:
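Top1 unwinding assay: relaxed DNA made by reacting excess Top1 with supercoiled pBS (SK+) plasmid (50 fmol), then incubated with compound at 50, 100 or 300 μM; m-AMSA and etoposide as reference intercalator/non-intercalator. Topoisomers resolved on agarose gel.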

For a further test, the system named is HeLa. The experiment in a line: Cytotoxicity against human HeLa cells assessed as reduction in cell viability by MTT assay. It counts as functional, cell-based. A digest of the protocol:
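Survival of each cell line measured across a range of compound concentrations. Percent inhibition of viability at each concentration calculated against untreated control and IC50 estimated. MEFs were TDP1+/+ and TDP1–/– primary cells. Mean ± SD of at least three experiments in duplicate.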

Structures are written as SMILES. Calls of active or inactive are those of the source. The calls are words filed in the database; no cut-off is given here.

In general, inhibition refers to the drop in the measured response relative to a control, in per cent. A word on the IC50: it is the concentration that inhibits the measured activity by half. As for `CN(C)c1ccc(-c2c3nc(c(-c4ccc(N(C)C)cc4)c4ccc([nH]4)c(-c4ccc(C(=O)O)cc4)c4nc(c(-c5ccc(C(=O)O)cc5)c5ccc2[nH]5)C=C4)C=C3)cc1`, the inhibition in [1] fell in the range of 35 to 40%; in test [4] it was 85 to 99%. The inhibition result in [2], in test [3], in test [6], in test [8] and in test [12] was “Active” each time. Besides, the outcome (with MCF7 [5]; in test [7]; with Bacteria) was inactive. Also, the outcome in the test on MCF7 [9] was Active. Moreover, the “fold change (FC)” value in the test on MCF7 [10] came to 8. The half-inhibitory concentration (IC50) with MCF7 [11] amounted to 8.15 µM; with HeLa it was 4.13 µM.

Source of the values: ChEMBL document CHEMBL4024789, “Neutral Porphyrin Derivative Exerts Anticancer Activity by Targeting Cellular Topoisomerase I (Top1) and Promotes Apoptotic Cell Death without Stabilizing Top1-DNA Cleavage Complexes” (J Med Chem, 2018).
